The values that follow come from ChEMBL document CHEMBL1156845, “Spirocyclic ureas: orally bioavailable 11 beta-HSD1 inhibitors identified by computer-aided drug design” (Bioorg Med Chem Lett, 2010).

In data set [1] the target is T1, 11-beta-hydroxysteroid dehydrogenase 1 (Homo sapiens, UniProt P28845). The data set is described as follows: Inhibition of human recombinant 11beta-HSD1 expressed in CHO cells assessed as conversion of [3H]cortisone to [3H]cortisol by SPA. In kind it is cell-based.
Data set [2] addresses T1, 11-beta-hydroxysteroid dehydrogenase 1. Kind of data set: Inhibition of 11beta-HSD1 in human adipocytes assessed as conversion of [3H]cortisone to [3H]cortisol after 2 hrs by SPA. The class given is cell-based.
Data set [3] deals with T2, 11-beta-hydroxysteroid dehydrogenase type 2 (Homo sapiens, UniProt P80365).
T2 sequence (P80365 whole entry): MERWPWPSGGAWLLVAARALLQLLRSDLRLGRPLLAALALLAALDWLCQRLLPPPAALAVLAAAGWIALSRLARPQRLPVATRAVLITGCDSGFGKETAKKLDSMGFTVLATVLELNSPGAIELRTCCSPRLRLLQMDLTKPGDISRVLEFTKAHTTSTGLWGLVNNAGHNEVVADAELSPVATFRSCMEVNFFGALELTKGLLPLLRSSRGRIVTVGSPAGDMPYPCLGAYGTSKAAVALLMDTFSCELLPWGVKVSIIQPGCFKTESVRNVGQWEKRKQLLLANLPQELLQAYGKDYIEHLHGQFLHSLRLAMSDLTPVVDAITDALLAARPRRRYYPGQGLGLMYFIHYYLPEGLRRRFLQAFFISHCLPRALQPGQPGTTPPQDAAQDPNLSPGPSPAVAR
Kind of data set: Inhibition of 11beta-HSD2.

Data set [4] is described as follows: Clearance in mouse at 1.9 mg/kg, iv. The class given is ADME, organism-based. Also noted: dose 1.9 mg/kg, route intravenous. Particulars: in vivo. An outline of the steps:
(§1)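 PK after oral and IV dosing, with compounds given as sodium salts. Rat and mouse received 9.68 mg/kg PO and 1.9 mg/kg IV; cynomolgus monkey received 2 mg/kg PO and 1 mg/kg IV. AUC(inf) and t1/2 are the oral parameters, clearance is from the IV arm, and %F is oral bioavailability.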

Data set [5] can be described thus: AUC (infinity) in mouse at 9.68 mg/kg, po and 1.9 mg/kg, iv. In kind it is ADME, organism-based. Particulars: plasma. An outline of the steps: as §1
The next data set addresses Cytochrome P450 2D6 (Homo sapiens, UniProt P10635). The data set is described as follows: Inhibition of CYP2D6. The class given is ADME.
A further data set addresses Cytochrome P450 3A4 (Homo sapiens, UniProt P08684). The data set is described as follows: Inhibition of CYP3A4. In kind it is ADME.
A short description of data set [6]: Drug level in mouse plasma at 30 mg/kg, po after 4 hrs by LC-MS/MS analysis. In kind it is ADME, organism-based. Details: dose 30 mg/kg, route oral. An outline of the steps: (§2)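 Mice (n = 3) were dosed PO at 30 mg/kg as a suspension in 0.5% methocellulose in PBS. Plasma, liver and adipose were harvested at 4 h and snap frozen. Thawed tissue was homogenized in 0.05 M BES, pH 7, and extracted into acetonitrile. Levels were measured by LC–MS/MS against standard curves made separately in each tissue matrix.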

Data set [7] in a line: Drug level in mouse liver at 30 mg/kg, po after 4 hrs by LC-MS/MS analysis. In kind it is ADME, organism-based. Particulars: read-out: Drug uptake. Details: dose 30 mg/kg, route oral. In outline:
as §2

A short description of data set [8]: Oral bioavailability in mouse at 9.68 mg/kg. Particulars: in vivo. In kind it is ADME, organism-based. In outline:
as §1

Data set [9] is described as follows: AUC (infinity) in cynomolgus monkey at 2 mg/kg, po and 1 mg/kg, iv. Particulars: plasma. The class given is ADME, organism-based, Macaca fascicularis. In outline:
as §1

The nature of data set [10]: Half life in cynomolgus monkey at 2 mg/kg, po and 1 mg/kg, iv. The class given is ADME, organism-based, Macaca fascicularis. The settings on record: in vivo. In outline: as §1
Data set [11] can be described thus: AUC (infinity) in rat at 9.68 mg/kg, po and 1.9 mg/kg, iv. The class given is ADME, organism-based. The settings on record: plasma. An outline of the steps:
as §1

Data set [12] is described as follows: Half life in human liver microsomes. The class given is ADME, Microsome.
Data set [13] is described as follows: Oral bioavailability in rat at 9.68 mg/kg. The class given is ADME, organism-based. The settings on record: in vivo. An outline of the steps:
as §1

A short description of data set [14]: Drug level in mouse adipose at 30 mg/kg, po after 4 hrs by LC-MS/MS analysis. Details: dose 30 mg/kg, route oral. The settings on record: adipose tissue, read-out: Drug uptake. In kind it is ADME, organism-based. An outline of the steps:
as §2

Data set [15] in a line: Clearance in cynomolgus monkey at 1 mg/kg, iv. Details: dose 1 mg/kg, route intravenous. The class given is ADME, organism-based, Macaca fascicularis. Particulars: in vivo. In outline: as §1
Data set [16] can be described thus: Oral bioavailability in cynomolgus monkey at 2 mg/kg. The class given is ADME, organism-based, Macaca fascicularis. The settings on record: in vivo. In outline:
as §1

A further data set has as its target Cytochrome P450 2C9 (Homo sapiens, UniProt P11712). Kind of data set: Inhibition of CYP2C9. The class given is ADME.
Data set [17] is described as follows: Half life in mouse at 9.68 mg/kg, po and 1.9 mg/kg, iv. The settings on record: in vivo. The class given is ADME, organism-based. An outline of the steps:
as §1

Data set [18] is described as follows: Half life in rat at 9.68 mg/kg, po and 1.9 mg/kg, iv. Particulars: in vivo. In kind it is ADME, organism-based. An outline of the steps:
as §1

Data set [19] is described as follows: Clearance in rat at 1.9 mg/kg, iv. Particulars: in vivo. In kind it is ADME, organism-based. Also noted: dose 1.9 mg/kg, route intravenous. An outline of the steps:
as §1

Another data set concerns Cynomolgus monkey. The data set is described as follows: Inhibition of 11beta-HSD1 in cynomolgus monkey assessed as reduction of plasma cortisol concentration at 10 mg/kg, po administered 2 hrs before cortisone 21-acetate challenge measured every 30 mins for 6 hrs. The class given is functional, Macaca fascicularis. Also noted: scale not given: the % may be the effect or the level left. An outline of the steps:
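Cynomolgus monkeys (n = 5, crossover, 7-day washout) were given dexamethasone at t = −8 h to suppress endogenous cortisol. Vehicle or compound (10 mg/kg PO) followed at t = 0, then cortisone 21-acetate challenge (25 mg PO) at t = 2 h. Blood was sampled every 30 min for 6 h to measure plasma cortisol.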

Structures are written as SMILES.

T1 sequence (P28845 whole entry): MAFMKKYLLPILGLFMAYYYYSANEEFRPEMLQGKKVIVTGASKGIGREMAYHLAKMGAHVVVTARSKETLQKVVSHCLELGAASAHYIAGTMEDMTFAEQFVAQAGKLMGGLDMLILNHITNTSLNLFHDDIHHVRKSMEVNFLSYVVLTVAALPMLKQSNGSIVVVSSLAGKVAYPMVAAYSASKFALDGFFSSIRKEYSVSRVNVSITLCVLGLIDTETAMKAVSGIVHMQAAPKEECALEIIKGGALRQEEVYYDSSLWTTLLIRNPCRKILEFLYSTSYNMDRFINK
Chain of Cytochrome P450 2C9 (P11712 whole entry): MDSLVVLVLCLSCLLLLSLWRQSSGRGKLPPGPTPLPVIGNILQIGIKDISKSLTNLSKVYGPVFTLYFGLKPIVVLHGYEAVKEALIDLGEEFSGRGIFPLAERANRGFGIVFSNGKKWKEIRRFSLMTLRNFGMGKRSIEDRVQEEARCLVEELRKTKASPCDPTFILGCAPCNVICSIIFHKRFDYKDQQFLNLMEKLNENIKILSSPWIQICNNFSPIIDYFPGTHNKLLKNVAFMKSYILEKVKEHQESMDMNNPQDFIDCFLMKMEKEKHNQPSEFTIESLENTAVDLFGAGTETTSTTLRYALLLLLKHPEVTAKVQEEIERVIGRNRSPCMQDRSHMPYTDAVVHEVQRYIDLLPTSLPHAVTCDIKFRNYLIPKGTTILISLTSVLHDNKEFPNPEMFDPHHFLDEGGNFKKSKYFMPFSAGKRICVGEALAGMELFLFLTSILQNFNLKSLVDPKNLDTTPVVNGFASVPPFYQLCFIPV
Chain of Cytochrome P450 3A4 (P08684 whole entry): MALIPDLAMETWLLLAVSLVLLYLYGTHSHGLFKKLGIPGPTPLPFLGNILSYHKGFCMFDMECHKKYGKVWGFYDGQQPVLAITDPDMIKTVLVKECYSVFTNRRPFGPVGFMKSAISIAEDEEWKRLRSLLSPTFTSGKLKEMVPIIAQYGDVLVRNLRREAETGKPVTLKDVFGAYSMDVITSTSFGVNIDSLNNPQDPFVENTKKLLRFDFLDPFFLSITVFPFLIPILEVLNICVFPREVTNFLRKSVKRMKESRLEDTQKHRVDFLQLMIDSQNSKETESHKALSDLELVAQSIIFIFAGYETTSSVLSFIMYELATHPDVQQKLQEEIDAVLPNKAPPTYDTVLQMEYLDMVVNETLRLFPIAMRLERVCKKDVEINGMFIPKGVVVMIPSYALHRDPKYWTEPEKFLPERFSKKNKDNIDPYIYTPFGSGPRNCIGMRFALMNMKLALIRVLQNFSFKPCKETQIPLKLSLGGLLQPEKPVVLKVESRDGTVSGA
Chain of Cytochrome P450 2D6 (P10635 whole entry): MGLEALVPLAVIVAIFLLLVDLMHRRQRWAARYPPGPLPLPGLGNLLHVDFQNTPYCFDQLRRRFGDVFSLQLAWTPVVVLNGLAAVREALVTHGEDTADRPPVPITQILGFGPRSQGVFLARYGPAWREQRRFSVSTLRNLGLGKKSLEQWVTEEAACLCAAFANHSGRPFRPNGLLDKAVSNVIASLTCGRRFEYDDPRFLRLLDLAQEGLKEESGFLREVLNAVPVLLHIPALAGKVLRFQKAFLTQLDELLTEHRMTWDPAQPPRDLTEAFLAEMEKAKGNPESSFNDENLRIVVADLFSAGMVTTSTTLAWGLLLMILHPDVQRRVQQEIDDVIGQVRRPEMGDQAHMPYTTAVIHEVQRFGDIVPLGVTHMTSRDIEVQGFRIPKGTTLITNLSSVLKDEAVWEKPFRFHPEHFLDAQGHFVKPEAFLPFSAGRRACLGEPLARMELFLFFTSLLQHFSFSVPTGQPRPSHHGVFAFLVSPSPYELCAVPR

In general, IC50 refers to the point on the concentration scale where inhibition reaches its midpoint. With `Cc1ccc2c(c1)C1(CCN(C(=O)NC3C4CC5CC(C4)CC3C5)CC1)CC2CC(=O)O` (stereo not drawn), the IC50 was 8.9 nM in data set [1], 22.5 nM in data set [2] and above 10000 nM in data set [3].

Turning to `O=C(O)C[C@@H]1CC2(CCN(C(=O)NC3C4CC5CC(C4)CC3C5)CC2)c2c(Br)cccc21` (single isomer, unassigned), the IC50 is 2 nM in [1], 7.5 nM in [2] and above 10000 nM in [3].

For `O=C(O)CC1CC2(CCN(C(=O)NC3C4CC5CC(C4)CC3C5)CC2)c2cc(Cl)ccc21` (stereo not drawn), the IC50 is 3.4 nM in data set [1], 30.2 nM in data set [2] and above 10000 nM in [3].

What is called clearance is the rate of elimination divided by the concentration. A word on the AUC(0-inf): it is total exposure, with the tail of the curve extrapolated. The term bioavailability denotes dose-corrected exposure relative to a reference, in per cent. For orientation: half-life means the time in which the quantity being followed falls by half. For the compound `O=C(O)CC1CC2(CCN(C(=O)NC3C4CC5CC(C4)CC3C5)CC2)c2c(Br)cccc21` (stereo not drawn), the figures for the clearance in data set [4], in [15] and in [19] were 28.1 mL/min/kg, 13.8 mL/min/kg and 26.6 mL/min/kg, respectively. Moreover, the area under the curve AUC(0-inf) amounted to 1720 ng·h/mL in [5], 743 ng·h/mL in data set [9] and 5400 ng·h/mL in [11]. For the same compound, the IC50 in [1] was 1.6 nM; against Cytochrome P450 2D6, above 15000 nM; on Cytochrome P450 3A4 it was above 15000 nM; in data set [2], 5.3 nM; in data set [3], above 10000 nM; against Cytochrome P450 2C9 it was above 15000 nM. In addition, the concentration at 4 h in data set [6] is 442 ng/mL; in [7], 5130 ng/mL; in data set [14] it was 77 ng/mL. Moreover, the results for the bioavailability in data set [8], in data set [13] and in data set [16] were 29%, 90% and 31%, respectively. Besides, the half-life in data set [10] is 6.03 h; in [12] it was above 1 h; in data set [17], 6.17 h; in data set [18] it was 3.46 h.

In the case of `CS(=O)(=O)NC(=O)CC1CC2(CCN(C(=O)NC3C4CC5CC(C4)CC3C5)CC2)c2c(Br)cccc21` (stereo not drawn), the concentration for half-maximal inhibition (IC50) in data set [1] was 2 nM; in data set [2], 22.3 nM; in data set [3] it was above 10000 nM.

`Cc1cccc2c1C1(CCN(C(=O)NC3C4CC5CC(C4)CC3C5)CC1)CC2CC(=O)O` (stereo not drawn): the results for the concentration for half-maximal inhibition (IC50) in [1], in data set [2] and in [3] were 7.6 nM, 18.3 nM and above 10000 nM, respectively.

As to `O=C(O)CC1CC2(CCN(C(=O)NC3C4CC5CC(C4)CC3C5)CC2)c2c(Cl)cccc21` (stereo not drawn), the IC50 in [1] was 2.2 nM; in data set [2] it was 10.7 nM; in [3], above 10000 nM.

On to `O=C(O)C1CC2(CCN(C(=O)NC3C4CC5CC(C4)CC3C5)CC2)c2ccccc21` (stereo not drawn), for which the IC50 in data set [1] is 68.6 nM; in data set [2] it was above 200 nM.

Take `NC(=O)CC1CC2(CCN(C(=O)NC3C4CC5CC(C4)CC3C5)CC2)c2c(Br)cccc21` (stereo not drawn): the half-maximal inhibitory concentration (IC50) in [1] was 0.5 nM; in data set [2], 0.9 nM.

For `O=C(O)C[C@H]1CC2(CCN(C(=O)NC3C4CC5CC(C4)CC3C5)CC2)c2c(Br)cccc21` (stereo partly drawn), the IC50 is 1.1 nM in data set [1], 2.5 nM in data set [2] and above 10000 nM in data set [3]. For the same compound, the concentration at 4 h was found to be 393 ng/mL in data set [6], 7070 ng/mL in data set [7] and 127 ng/mL in data set [14]. Further, in the data set on Cynomolgus monkey, the Activity is 80%.

Turning to `O=C(NC1C2CC3CC(C2)CC1C3)N1CCC2(CCc3ccccc32)CC1` (stereo not drawn), the values for the IC50 in [1] and in [2] were 0.8 nM and 2.7 nM, respectively.

The compound `O=C(O)CC1CC2(CCN(C(=O)NC3C4CC5CC(C4)CC3C5)CC2)c2ccccc21` (stereo not drawn) gave an AUC(0-inf) in data set [11] of 3530 ng·h/mL. This compound had a bioavailability in data set [13] of 94%. This compound had a half-life in [18] of 2.87 h. The clearance in [19] is 47.1 mL/min/kg.

As for `O=C(NC1C2CC3CC(C2)CC1C3)N1CCC2(CC1)CC(CCO)c1cccc(Br)c12` (stereo not drawn), the IC50 in data set [1] amounted to 1.7 nM; in [2], 18 nM; in data set [3], 9000 nM.

In the case of `O=C(O)CC1CC2(CCN(C(=O)NC3C4CC5CC(C4)CC3C5)CC2)c2ccc(Cl)cc21` (stereo not drawn), the figures for the half-inhibitory concentration (IC50) in [1], in data set [2] and in [3] were 3.4 nM, 23.2 nM and above 10000 nM, respectively.
